The text below walks through data of ChEMBL document CHEMBL1139005, “Branched diacylglycerol-lactones as potent protein kinase C ligands and alpha-secretase activators” (J Med Chem, 2006).

Test [1] concerns W4 (Rattus norvegicus). The test is described as follows: Activation of alpha secretase assessed by sAPPalpha secretion in W4 cells relative to control. Set-up: concentration or dose not given beside the values.
Test [2] concerns the target Protein kinase C alpha type (Homo sapiens, UniProt P17252). The test is described as follows: Displacement of [20-3H]PDBu from recombinant PKC alpha in presence of phosphatidylserine. The essentials:
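Competition for bound [20-3H]phorbol 12,13-dibutyrate on recombinant PKC-α with phosphatidylserine present; IC50 obtained by fitting points to the theoretical competition curve, then converted to Ki.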

Regarding `CC(C)CC(C/C=C1\CC(CO)(COC(=O)C(C)(C)C)OC1=O)CC(C)C` (configuration not stated), the Activity in test [1] was 133%.
As to `CC(C)CC(C/C=C1\CC(CO)(COC(=O)CC(C(C)C)C(C)C)OC1=O)CC(C)C` (configuration not stated), in test [1], the Activity came to 225%.
On to `CCCCCC(=O)OCC1(CO)C/C(=C\CC(CC(C)C)CC(C)C)C(=O)O1` (configuration not stated), for which, in test [2], the Ki turned out to be 6.18 nM.
With `CC(C)CC(C/C=C1/C[C@@](CO)(COC(=O)C(C)(C)C)OC1=O)CC(C)C`, in test [2], the Ki stood at 1.45 nM. The same molecule showed an Activity in test [1] of 209%.
Consider `CC(C)CC(C/C=C1/CC(CO)(COC(=O)CC(CC(C)C)CC(C)C)OC1=O)CC(C)C` (configuration not stated), for which, in test [2], the Ki was 6.88 nM.
In the case of `CC(C)CC(C/C=C1/CC(/C=C/C(=O)OC(C)(C)C)(CO)OC1=O)CC(C)C` (configuration not stated), the Ki in test [2] worked out at 18 nM. The molecule also yielded an Activity in test [1] of 200%.
For the molecule `CCCCCCCC(=O)OCC1(CO)CC/C(=C\CC(CC(C)C)CC(C)C)C(=O)O1` (configuration not stated), in test [2], the Ki was 129 nM.
Same read-out and setting: the value for `CC(C)CC(C/C=C1\CCC(CO)(COC(=O)C(C)(C)C)OC1=O)CC(C)C` (configuration not stated) was 48 nM; that for `CCCCCC(=O)OCC1(CO)CC/C(=C\CC(CC(C)C)CC(C)C)C(=O)O1` (configuration not stated) was 147 nM.
As to `CCCCCCCC(=O)OCC1(CO)C/C(=C/CC(CC(C)C)CC(C)C)C(=O)O1` (configuration not stated), the Ki in test [2] is 4.97 nM. Moreover, the Activity in test [1] is listed as 158%.
As for `CC(C)=CCC1(CC=C(C)C)CC(CO)(COC(=O)C(C)(C)C)OC1=O` (configuration not stated), the Ki in test [2] is 2100 nM.
On the same count and under the same terms, to `CC(C)CC(C/C=C1/CCC(CO)(COC(=O)C(C)(C)C)OC1=O)CC(C)C` (configuration not stated) belongs 28 nM.
Molecule `CCCC(=O)O[C@@H]1[C@@H](C)[C@@]2(O)[C@@H](C=C(CO)C[C@]3(O)C(=O)C(C)=C[C@@H]23)[C@@H]2C(C)(C)[C@]12OC(=O)CCC` gave an Activity in test [1] of 185%.
For the molecule `CC(C)CCC1(CCC(C)C)CC(CO)(COC(=O)C(C)(C)C)OC1=O` (configuration not stated), the inhibitory constant (Ki) in test [2] was found to be 18300 nM.
Consider `CC(C)CC(C/C=C1\CC(CO)(COC(=O)c2ccccc2)OC1=O)CC(C)C` (configuration not stated), for which, in test [2], the Ki was 16.1 nM. The molecule further gave an Activity in test [1] of 131%.
On to `CC(C)CC(C/C=C1\CC(/C=C/C(=O)OC(C)(C)C)(CO)OC1=O)CC(C)C` (configuration not stated), for which the Ki in test [2] amounted to 173 nM.
Consider `CC(C)CC(C/C=C1/CC(CO)(COC(=O)c2ccccc2)OC1=O)CC(C)C` (configuration not stated), for which the Ki in test [2] was found to be 6.66 nM. This molecule gave an Activity in test [1] of 157%.
Regarding `CCCCCC(=O)OCC1(CO)C/C(=C/CC(CC(C)C)CC(C)C)C(=O)O1` (configuration not stated), the Ki in test [2] worked out at 3.78 nM.
For `CCCCCCCC(=O)OCC1(CO)C/C(=C\CC(CC(C)C)CC(C)C)C(=O)O1` (configuration not stated), the Ki in test [2] was 6.04 nM. Also, the Activity in test [1] is listed as 141%.
`CC(C)CC(C/C=C1\CC(/C=C\C(=O)OC(C)(C)C)(CO)OC1=O)CC(C)C` (configuration not stated): the inhibitory constant (Ki) in test [2] stood at 21700 nM.
`CC(C)CC(C/C=C1/CC(CO)(COC(=O)C(C)(C)C)OC1=O)CC(C)C` (configuration not stated) showed an Activity in test [1] of 177%.

By Ki is commonly meant the equilibrium dissociation constant of an inhibitor or competing ligand from its target.
